# Measurements: ChEMBL document CHEMBL1132324, “Structure-activity relationships in 1,4-benzodioxan-related compounds. 6. Role of the dioxane unit on selectivity for alpha(1)-adrenoreceptor subtypes” (J Med Chem, 1999)
# Tests used:
# [1] = biological target: T1, 5-hydroxytryptamine receptor 1A (Homo sapiens) (UniProt P08908); assay: The binding affinity was evaluated on cloned human 5-hydroxytryptamine 1A receptor expressed in HeLa cells by using DPAT as radioligand.; assay type: cell-based
# T1 sequence (whole entry): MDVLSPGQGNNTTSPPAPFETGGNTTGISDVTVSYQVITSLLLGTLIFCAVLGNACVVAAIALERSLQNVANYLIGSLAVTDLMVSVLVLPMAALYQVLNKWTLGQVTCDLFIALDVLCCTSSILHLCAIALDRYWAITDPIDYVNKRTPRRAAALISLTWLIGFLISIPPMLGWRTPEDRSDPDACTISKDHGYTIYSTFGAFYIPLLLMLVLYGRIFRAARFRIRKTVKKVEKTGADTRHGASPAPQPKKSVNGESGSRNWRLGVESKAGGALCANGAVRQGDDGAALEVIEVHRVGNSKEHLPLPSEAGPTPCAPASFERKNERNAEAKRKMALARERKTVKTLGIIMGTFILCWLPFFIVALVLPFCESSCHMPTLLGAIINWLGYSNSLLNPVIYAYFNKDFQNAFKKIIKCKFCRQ
# How it was run: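 Membranes from HeLa cells stably expressing human 5-HT1A, in 50 mM Tris-HCl pH 7.4, 2.5 mM MgCl2, 10 μM pargyline. Nonspecific binding with 10 μM 5-HT. Filtration. Ki by Cheng-Prusoff. 2–3 experiments in triplicate.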
# [2] = biological target: T2, Alpha-1D adrenergic receptor (Homo sapiens) (UniProt P25100); assay: The binding affinity was evaluated on cloned human Alpha-1D adrenergic receptor expressed in chinese hamster ovary(CHO) cells by using [3H]-prazosin as radioligand.; assay type: cell-based
# T2 sequence (whole entry): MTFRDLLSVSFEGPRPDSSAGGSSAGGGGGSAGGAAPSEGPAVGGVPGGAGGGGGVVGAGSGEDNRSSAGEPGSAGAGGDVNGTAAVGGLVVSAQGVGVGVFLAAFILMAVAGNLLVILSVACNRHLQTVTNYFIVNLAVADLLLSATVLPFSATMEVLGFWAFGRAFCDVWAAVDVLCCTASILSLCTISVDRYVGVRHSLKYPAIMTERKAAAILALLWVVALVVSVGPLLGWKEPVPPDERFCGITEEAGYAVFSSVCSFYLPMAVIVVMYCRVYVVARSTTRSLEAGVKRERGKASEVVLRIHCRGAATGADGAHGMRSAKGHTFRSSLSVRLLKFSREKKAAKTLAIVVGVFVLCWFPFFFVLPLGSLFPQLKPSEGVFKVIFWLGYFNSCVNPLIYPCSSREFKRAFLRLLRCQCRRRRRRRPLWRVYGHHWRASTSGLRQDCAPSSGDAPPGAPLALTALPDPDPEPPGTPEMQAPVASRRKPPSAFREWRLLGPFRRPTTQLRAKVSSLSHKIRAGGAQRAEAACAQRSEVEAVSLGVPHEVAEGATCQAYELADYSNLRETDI
# How it was run: (§1)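 Membranes (30 μg protein) from CHO cells stably expressing each human α1 subtype, in 50 mM Tris-HCl pH 7.4. Incubated with 0.1–0.4 nM [3H]prazosin for 30 min at 25 °C, competitor 1 pM–10 μM. Nonspecific binding with 10 μM phentolamine. Ki by Cheng-Prusoff. 2–3 experiments in triplicate.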
# [3] = biological target: T1, 5-hydroxytryptamine receptor 1A (Homo sapiens); assay: Agonist efficacy was evaluated as [35S]GTP binding on cloned human 5-hydroxytryptamine 1A receptor; assay type: functional
# How it was run: (§2)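 HeLa membranes stably expressing human 5-HT1A, in 20 mM HEPES, 3 mM MgSO4, 120 mM NaCl (pH 7.4). Preincubated 20 min at 30 °C with 30 μM GDP and drug (100 μM–0.1 nM), then [35S]GTPγS (150–250 pM) added for a further 30 min at 30 °C. Nonspecific binding with 10 μM GTPγS. Filtration and scintillation counting. Stimulation is % above basal, with maximal 5-HT response = 100%. Emax and pD2 from curve fitting. Triplicate, 2–3 sessions.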
# [4] = biological target: T3, Alpha-1B adrenergic receptor (Homo sapiens) (UniProt P35368); assay: The binding affinity was evaluated on cloned human Alpha-1B adrenergic receptor expressed in chinese hamster ovary(CHO) cells by using [3H]prazosin as radioligand.; assay type: cell-based; how it was run: as §1
# T3 sequence (whole entry): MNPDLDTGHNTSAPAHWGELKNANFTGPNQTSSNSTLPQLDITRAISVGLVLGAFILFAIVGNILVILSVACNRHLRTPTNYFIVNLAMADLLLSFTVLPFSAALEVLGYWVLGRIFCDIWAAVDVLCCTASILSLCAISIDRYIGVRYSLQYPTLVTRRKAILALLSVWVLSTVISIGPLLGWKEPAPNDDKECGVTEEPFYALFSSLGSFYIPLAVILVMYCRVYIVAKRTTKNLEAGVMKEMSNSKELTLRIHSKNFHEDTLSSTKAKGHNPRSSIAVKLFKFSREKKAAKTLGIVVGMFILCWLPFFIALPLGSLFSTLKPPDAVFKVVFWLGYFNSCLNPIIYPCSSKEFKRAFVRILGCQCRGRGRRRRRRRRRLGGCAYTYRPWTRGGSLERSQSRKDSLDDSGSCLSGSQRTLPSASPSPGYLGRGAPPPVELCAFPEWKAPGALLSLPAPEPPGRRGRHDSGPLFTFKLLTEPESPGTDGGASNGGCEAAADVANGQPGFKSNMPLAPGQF
# [5] = biological target: T4, Alpha-1A adrenergic receptor (Homo sapiens) (UniProt P35348); assay: The binding affinity was evaluated on cloned human Alpha-1A adrenergic receptor expressed in chinese hamster ovary(CHO) cells by using [3H]prazosin as radioligand.; assay type: cell-based; how it was run: as §1
# T4 sequence (whole entry): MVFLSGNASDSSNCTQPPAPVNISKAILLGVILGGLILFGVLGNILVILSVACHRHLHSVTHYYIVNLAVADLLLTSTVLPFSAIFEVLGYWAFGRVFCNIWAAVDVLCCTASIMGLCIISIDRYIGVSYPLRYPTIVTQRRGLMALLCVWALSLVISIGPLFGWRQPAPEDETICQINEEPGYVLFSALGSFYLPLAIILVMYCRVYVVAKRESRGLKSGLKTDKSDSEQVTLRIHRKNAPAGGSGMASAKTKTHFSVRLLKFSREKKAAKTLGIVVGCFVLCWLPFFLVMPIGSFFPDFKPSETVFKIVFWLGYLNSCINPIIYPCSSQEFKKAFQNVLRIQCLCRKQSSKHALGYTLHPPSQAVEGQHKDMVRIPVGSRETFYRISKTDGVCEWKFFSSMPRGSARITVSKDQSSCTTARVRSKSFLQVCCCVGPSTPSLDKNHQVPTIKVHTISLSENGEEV
# [6] = biological target: T1, 5-hydroxytryptamine receptor 1A (Homo sapiens); assay: Maximum […] was evaluated as ([35S]GTP binding on cloned human 5-hydroxytryptamine 1A receptor; assay type: functional; how it was run: as §2
# [7] = biological target: T1, 5-hydroxytryptamine receptor 1A (Homo sapiens)
# [8] = biological target: T1, 5-hydroxytryptamine receptor 1A (Homo sapiens); remark: listed apart in the source
# [9] = biological target: D(2) dopamine receptor (Rattus norvegicus) (UniProt P61169); assay: The binding affinity was evaluated on Dopamine receptor D2 expressed in rat striatum by using [3H]spiperone as radioligand; assay type: tissue-based
# Chain of D(2) dopamine receptor (Rattus norvegicus) (P61169 whole entry): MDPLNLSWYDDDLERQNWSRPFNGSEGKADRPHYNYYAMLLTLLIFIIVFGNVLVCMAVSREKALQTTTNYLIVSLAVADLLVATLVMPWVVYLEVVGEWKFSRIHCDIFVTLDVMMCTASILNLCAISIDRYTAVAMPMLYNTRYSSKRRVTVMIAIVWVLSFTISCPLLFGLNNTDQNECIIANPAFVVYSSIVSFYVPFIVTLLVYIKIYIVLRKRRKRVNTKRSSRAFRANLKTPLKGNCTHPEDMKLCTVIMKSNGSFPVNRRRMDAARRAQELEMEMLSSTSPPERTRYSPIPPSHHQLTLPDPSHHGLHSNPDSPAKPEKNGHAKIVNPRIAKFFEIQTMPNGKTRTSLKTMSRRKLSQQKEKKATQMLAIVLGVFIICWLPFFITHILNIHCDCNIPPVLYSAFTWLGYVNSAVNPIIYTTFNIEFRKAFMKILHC
# How it was run: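 Rat striatum membranes in Tris-HCl with 10 μM pargyline, 0.1% ascorbic acid, 120 mM NaCl, 5 mM KCl, 2 mM CaCl2, 1 mM MgCl2. Incubated 15 min at 37 °C with 0.2–0.6 nM [3H]spiperone. Nonspecific binding with 1 μM (+)-butaclamol. Ki by Cheng-Prusoff. 2–3 experiments in triplicate.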
# [10] = biological target: 5-hydroxytryptamine receptor 2A (Rattus norvegicus) (UniProt P14842); assay: The binding affinity was evaluated on 5-hydroxytryptamine 2A receptor expressed in rat cortex by using [3H]ketanserin as radioligand.
# Chain of 5-hydroxytryptamine receptor 2A (Rattus norvegicus) (P14842 whole entry): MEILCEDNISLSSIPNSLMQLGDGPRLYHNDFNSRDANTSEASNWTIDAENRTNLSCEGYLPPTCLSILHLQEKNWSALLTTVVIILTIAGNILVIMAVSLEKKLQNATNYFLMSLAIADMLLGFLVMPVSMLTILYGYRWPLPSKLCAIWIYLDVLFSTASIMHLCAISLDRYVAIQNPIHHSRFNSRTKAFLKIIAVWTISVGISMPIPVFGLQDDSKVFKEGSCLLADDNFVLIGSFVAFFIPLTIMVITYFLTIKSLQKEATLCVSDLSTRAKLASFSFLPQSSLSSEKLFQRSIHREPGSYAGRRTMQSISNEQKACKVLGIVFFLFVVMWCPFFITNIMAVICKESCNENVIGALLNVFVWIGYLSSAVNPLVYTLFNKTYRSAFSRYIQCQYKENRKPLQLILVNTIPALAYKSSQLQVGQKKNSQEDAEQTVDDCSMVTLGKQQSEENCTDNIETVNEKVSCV
# How it was run: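 Rat cerebral cortex membranes in Tris-HCl pH 7.4 with 10 μM pargyline and 0.1% ascorbic acid. Incubated 20 min at 37 °C with 0.7–1.3 nM [3H]ketanserin. Nonspecific binding with 2 μM ketanserin. Filtration and scintillation counting. Ki by Cheng-Prusoff. 2–3 experiments in triplicate.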
# [11] = biological target: T4, Alpha-1A adrenergic receptor (Homo sapiens); assay: The binding affinity was evaluated on cloned human alpha-1A adrenergic receptor expressed in chinese hamster ovary(CHO) cells by using [3H]prazosin as radioligand.; assay type: cell-based; how it was run: as §1
# [12] = biological target: T2, Alpha-1D adrenergic receptor (Homo sapiens); assay: The binding affinity was evaluated on cloned human alpha-1D adrenergic receptor expressed in chinese hamster ovary(CHO) cells by using [3H]prazosin as radioligand.; assay type: cell-based; how it was run: as §1
# [13] = biological target: T3, Alpha-1B adrenergic receptor (Homo sapiens); assay: The binding affinity was evaluated on cloned human alpha-1B adrenergic receptor expressed in chinese hamster ovary(CHO) cells by using [3H]prazosin as radioligand.; assay type: cell-based; how it was run: as §1
# [14] = biological target: Adrenergic receptor alpha-2 (Rattus norvegicus) (UniProt P22086+P19328+P22909); assay: The binding affinity was evaluated on alpha-2 adrenergic receptor expressed in rat cortex by using [3H]rauwolscine as radioligand.
# How it was run: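 Male Sprague-Dawley rat cerebral cortex membranes, washed in Tris-HCl pH 7.4 and held in buffer with 10 μM pargiline and 0.1% ascorbic acid. Incubated 30 min at 25 °C with 0.5-1.5 nM [3H]rauwolscine; nonspecific binding with 10 μM phentolamine. Filtration, scintillation counting. Ki from Cheng-Prusoff; 2-3 experiments in triplicate.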
# [15] = biological target: T5, Alpha-1A adrenergic receptor (Rattus norvegicus) (UniProt P43140); assay: Antagonist affinity was expressed as apparent pKb at Alpha-1A adrenergic receptor on isolated rat prostatic vas deferens (alpha1A).; assay type: functional, tissue-based
# T5 sequence (whole entry): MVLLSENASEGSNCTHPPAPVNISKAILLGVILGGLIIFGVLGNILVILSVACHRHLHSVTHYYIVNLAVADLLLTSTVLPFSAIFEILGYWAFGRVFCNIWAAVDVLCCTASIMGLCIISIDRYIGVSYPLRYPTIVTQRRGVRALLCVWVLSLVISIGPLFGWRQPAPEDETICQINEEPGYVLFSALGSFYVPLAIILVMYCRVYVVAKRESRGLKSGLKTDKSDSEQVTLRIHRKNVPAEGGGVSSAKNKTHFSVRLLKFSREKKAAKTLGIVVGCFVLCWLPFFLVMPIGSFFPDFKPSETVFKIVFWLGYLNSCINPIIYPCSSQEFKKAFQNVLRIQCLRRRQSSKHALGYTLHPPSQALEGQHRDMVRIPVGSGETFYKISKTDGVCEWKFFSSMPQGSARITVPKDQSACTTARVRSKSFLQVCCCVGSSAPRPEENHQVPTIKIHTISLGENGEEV
# How it was run: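 Rat prostatic vas deferens in Tyrode with 0.1 μM cocaine. Equilibrated 60 min, primed twice with 10 μM noradrenaline, then a control cumulative (–)-noradrenaline curve recorded isometrically. Antagonist equilibrated 30 min before a repeat curve. Apparent pKb = log(DR−1) − log[B], with DR as the ratio of agonist EC50 with/without antagonist. 2–3 antagonist concentrations, each tested four times.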
# [16] = biological target: T6, Alpha-1D adrenergic receptor (Rattus norvegicus) (UniProt P23944); assay: Antagonist affinity was expressed as apparent pKb at Alpha-1D adrenergic receptor on isolated rat thoracic aorta (Alpha-1D); assay type: functional, tissue-based
# T6 sequence (whole entry): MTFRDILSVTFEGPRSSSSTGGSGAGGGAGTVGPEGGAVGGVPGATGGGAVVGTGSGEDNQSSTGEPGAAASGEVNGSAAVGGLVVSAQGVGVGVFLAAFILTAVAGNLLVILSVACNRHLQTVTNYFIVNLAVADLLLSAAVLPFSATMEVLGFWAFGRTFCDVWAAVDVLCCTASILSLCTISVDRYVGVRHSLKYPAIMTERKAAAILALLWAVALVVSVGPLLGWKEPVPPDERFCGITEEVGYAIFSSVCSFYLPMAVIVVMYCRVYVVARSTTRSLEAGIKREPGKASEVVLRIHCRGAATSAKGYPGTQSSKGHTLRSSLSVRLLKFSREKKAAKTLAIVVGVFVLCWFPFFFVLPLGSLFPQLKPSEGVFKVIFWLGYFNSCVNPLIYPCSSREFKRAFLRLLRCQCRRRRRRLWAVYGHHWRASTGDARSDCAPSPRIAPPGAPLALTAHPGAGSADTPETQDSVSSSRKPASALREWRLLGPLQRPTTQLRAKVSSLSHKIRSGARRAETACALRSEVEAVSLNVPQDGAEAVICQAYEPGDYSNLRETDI
# How it was run: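 Helicoidal strips of rat thoracic aorta at 1 g tension, with 0.1 μM cocaine and 1 μM propranolol. After ≥1 h equilibration, cumulative (–)-noradrenaline curves at 30-min intervals; the third served as control. Antagonist equilibrated 30 min before the fourth curve. Apparent pKb from log(DR−1) − log[B], 2–3 antagonist concentrations, each tested four times.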
structure (smiles),measurement,setting,value
COc1cccc(OC)c1OCCNCC1=Cc2ccccc2OC1c1ccccc1 (stereo not given),pKi,[1],8.08
same,pKi,[2],6.95
same,pD2,[3],6.44
same,pKi,[4],6.84
same,pKi,[5],7.14
same,Max,[6],40%
NCCc1c[nH]c2ccc(O)cc12,pD2,[7],7.3
NCCc1c[nH]c2ccc(C(N)=O)cc12,pD2,[8],8.45
COc1cccc(OC)c1OCCNCC1C(=O)c2ccccc2CC1c1ccccc1 (stereo not given),pKi,[1],6.83
same,pKi,[9],< 6
same,pKi,[10],6.63
same,pKi,[11],8.06
same,pKi,[12],6.88
same,pKi,[13],6.11
same,pKi,[14],6.45
COc1cccc(OC)c1OCCNCC1Oc2ccccc2CC1c1ccccc1 (stereo in doubt; 6),pKi,[1],6.76
same,pKi,[11],6.78
same,pKi,[12],6.86
same,pKi,[13],6.51
COc1cccc(OC)c1OCCNCC1C(=O)c2ccccc2SC1c1ccccc1 (stereo not given),pKi,[1],7.36
same,pKi,[4],< 6
same,pKi,[11],7.42
same,pKi,[12],6.37
COc1cccc(OC)c1OCCNC[C@H]1Oc2ccccc2O[C@@H]1c1ccccc1,pKb,[15],8.18
same,pKb,[16],7.51
COc1cccc(OC)c1OCCNCC1COc2ccccc2O1 (stereo not given),pKi,[1],8.68
same,pKi,[9],6.91
same,pKi,[10],6
same,pKi,[11],9.37
same,pKi,[14],7.83
